# Screens deposited in PubChem by several laboratories.
# aDG glyco up: alpha-DG glycosylation activation | Pro5-aDG cells, alpha-DG glycosylation AlphaScreen (IIH6); 0% Pro5, 100% B10-LARGE cell signal | activation, % at 10 µM | 0.22% of 360,000 active | AID 624168;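 active = activation of at least 8% versus controls, or a plate z-score of at least 8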;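 note: Pro5 are CHO cells carrying HIG-tagged alpha-DG that lacks glycosylation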
# V-ATPase pH: regulators of yeast V-ATPase proton transport; S. cerevisiae, pHLuorin cytosolic pH fluorescence; response, % at 10 µM; 0.37% of 350,000 active; in the data active = response mostly above about 7.3%, no sharp cut-off; inactive = mostly below about 5.4%; note: actives read high
# ADAM10 inh: ADAM10 inhibition, QFRET primary screen; 0.62% of 370,000 active; inhibition, % at 7 µM; AID 720582; O14672; recombinant ADAM10, EDANS/DABCYL FRET peptide cleavage, 3 h;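 active = inhibition above a per-campaign cutoff equal to the mean of compounds falling between control-based bounds plus 3 SD, cut at about 20% in these data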;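 note: 0% = DMSO wells while the 100% control is not disclosed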
# Target sequence (O14672 214-748 limits assumed): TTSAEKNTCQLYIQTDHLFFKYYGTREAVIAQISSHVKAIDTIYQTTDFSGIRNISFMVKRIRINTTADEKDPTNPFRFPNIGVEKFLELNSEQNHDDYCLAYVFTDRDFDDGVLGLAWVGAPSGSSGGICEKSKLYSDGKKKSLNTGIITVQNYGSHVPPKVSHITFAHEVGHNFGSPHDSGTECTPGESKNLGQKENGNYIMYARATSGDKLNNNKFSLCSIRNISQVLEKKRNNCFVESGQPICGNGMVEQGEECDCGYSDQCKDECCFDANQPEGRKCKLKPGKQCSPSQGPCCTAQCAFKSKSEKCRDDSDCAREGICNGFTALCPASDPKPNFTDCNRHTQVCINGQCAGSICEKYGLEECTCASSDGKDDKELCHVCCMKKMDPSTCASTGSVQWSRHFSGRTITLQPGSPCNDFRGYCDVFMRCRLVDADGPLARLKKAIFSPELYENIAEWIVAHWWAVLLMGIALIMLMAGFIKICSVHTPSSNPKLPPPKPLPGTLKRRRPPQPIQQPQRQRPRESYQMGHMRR
# MPTP block: inhibitors of mitochondrial permeability transition pore. isolated mouse mitochondria, Ca2+ swelling absorbance, 30 min. 1.4% of 360,000 active. inhibition, % at 10 µM;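 active = inhibition of 50% or more, scaled per plate between neutral and stimulator controls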;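 note: 0% = DMSO wells given calcium and 100% = 1 mM EGTA wells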
# Lipid droplet: hepatic lipid droplet formation modulation; AML12 mouse hepatocytes, oleate lipid droplets, BODIPY imaging; inhibition, % at 6.5 µM; 0.4% of 240,000 active;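 active = lipid droplet intensity inhibited by at least 50%, with more than 500 cells counted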
#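 Material – AML12 mouse liver cells · Also added – oleate loading, 100 µM · Compound dosing – 6.5 µM single-point dosing · Times – overnight treatment with compound plus oleate · Measured by – fluorescence imaging, 20x objective, two fields per well · Read-out – percent inhibition of filter-corrected integrated lipid droplet intensity per well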
# ADAM17 inh: inhibits human ADAM17; AID 720648; recombinant ADAM17, EDANS/DABCYL FRET peptide cleavage; 0.83% of 370,000 active; inhibition, % at 6.95 µM;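 active = inhibition above the mean of compounds lying between control limits plus 3 SD, set per campaign, cut at about 8.5% in these data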;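 note: 0% = DMSO-only wells as the low control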
# V-ATPase pH SP: yeast V-ATPase proton transport regulation. shares compounds with V-ATPase pH. S. cerevisiae pHLuorin cytosolic pH. response, % at 10 µM. 2% of 980 active. AID 602197; in the data active = response above about 24%;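 note: plate controls were vehicle wells for no effect and positive control wells for full effect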
# Numbers without * were called inactive; x = no result given. Hits are enriched below; roughly 3.1% of the tested compounds scored in any of these assays.
SMILES,aDG glyco up,V-ATPase pH,ADAM10 inh,MPTP block,Lipid droplet,ADAM17 inh,V-ATPase pH SP
CC(O)(CS(=O)(=O)Cc1ccccc1)c1ccc(Cl)cc1 (stereo unspecified),0,2,-2,1,x,-1,x
COc1cc(-c2nc(-c3cccc(C)c3)no2)cc(OC)c1OC,0,8.1*,8,2,1,0,0
CCOC(=O)CSc1nnc(-c2ccccc2)o1,0,2,-2,-1,-4,-4,-3
O=C(OC12CCCN(C1)/C(=C/c1ccccc1)C2)c1ccc(Cl)cc1 (stereo unspecified),x,x,18,x,x,6,x
O=C1C2C3C=CC(CC3)C2C(=O)N1/N=C/c1ccccc1O (stereo unspecified),0,-2,0,0,x,-4,x
COC(=O)C[C@@H]1CC[C@@H]2[C@@H](COc3ccc(NC(C)=O)cc3C(=O)N2C)O1,x,x,3,x,x,-1,x
O=C(OCCN1CCN(C2CN(Cc3cn(Cc4cccc(F)c4)nn3)S(=O)(=O)C2)CC1)c1cc2ccccc2o1 (stereo unspecified),x,x,-4,x,x,-2,x
CCNc1nc(Cl)nc(NNC(=O)C(C)Oc2ccccc2)n1 (stereo unspecified),0,-1,-8,-1,19,0,x
CC(C)(C)c1cc(OC(=O)C2CCCC2)ccc1O,0,-2,10,-1,0,1,x
Cc1cc(=O)[nH]n(CCO)c1=O,0,13*,-6,0,-21,0,-2
Cc1ccc(NC(=O)CSc2nnc(Cc3ccccc3)c(=O)[nH]2)c(C)c1,0,11*,-2,1,x,-1,-1
CCOc1ccccc1-n1c(SCC(=O)N(C(C)C)C(C)C)nnc1-c1cccnc1,0,18*,11,0,-14,-2,-5
C=CCN=C1NC(c2ccc(F)cc2)C(C(=O)OC)=C(C)N1Cc1ccccc1C(F)(F)F (stereo unspecified),x,x,-14,x,x,-4,x
O=C(c1ccc(Cl)cc1)C1C2C(=O)N(c3ccccc3)C(=O)C2C2CCCN21 (stereo unspecified),0,-1,-11,-1,x,2,x
O=c1cc(-c2ccco2)nc(-c2cccs2)o1,0,9.5*,0,-1,x,0,4
Cc1cc(-c2ccccc2)nc(N(C)NC(=O)c2ccc(Cl)cc2)c1S(C)(=O)=O,0,18*,9,2,12,0,-3
CCCCSc1nsc(NC(C)=O)n1,0,2,6,1,x,1,x
CN(C(=O)CSC1=NCCS1)c1ccccc1,0,0,4,-3,1,-1,x
COc1ccc(Nc2nc(-c3cccnc3)cs2)c(OC)c1,0,9.1*,-8,0,x,-1,3
CN(C(=O)CSc1nc(N)c2c3c(sc2n1)CSC(C)(C)C3)c1ccccc1,0,9.8*,-391,3,30,-114,0
CN1C[C@]2(C=C3CCCCC3n3c(=O)n(-c4ccccc4)c(=O)n32)N(C(=O)OCc2ccccc2)C1=NC(=O)c1ccccc1 (stereo partly specified),x,x,8,x,x,1,x
Cc1ccc(S(=O)(=O)/N=C(/Nc2ccc(O)c(C(=O)O)c2)c2ccccc2)cc1,0,12*,-2,-1,x,-1,-1
COc1ccc(-c2cc(C(=O)NCCCn3ccnc3)no2)cc1OC,0,12*,-2,0,-11,0,-1
CCOC(=O)CCC(=O)Nc1ccccc1C(N)=O,0,7.7*,11,0,1,0,-8
Cc1cc(-c2ccccc2)nc(N(C)NC(=O)C(C)(C)C)c1S(C)(=O)=O,0,0,1,0,4,3,x
SMILES,aDG glyco up,V-ATPase pH,ADAM10 inh,MPTP block,Lipid droplet,ADAM17 inh,V-ATPase pH SP
COc1ccccc1C(CC(=O)N1CCCC1)c1ccc2c(c1)OCO2 (stereo unspecified),0,6.8*,-8,1,-12,-3,-3
c1nc(NC[C@@H]2CCCO2)c2cc(-c3ccc4c(c3)OCO4)ccc2n1,x,x,-76,x,x,-29,x
O=C(c1ccc([N+](=O)[O-])o1)N1CCN(c2nc3c(Cl)cccc3s2)CC1,2,10.0*,-10,-2,x,0,23*
COc1ccccc1Nc1nc(-c2cccnc2)cs1,0,4,-3,0,x,0,x
Cc1cccc(OCCC(=O)OCC(=O)N2c3ccccc3NC(=O)C2(C)C)c1,1,-4,0,-1,x,-2,x
COc1ccc(S(=O)(=O)N2CCN(Cc3c[nH]c4ccccc34)CC2)cc1,0,7.8*,4,1,x,3,1
CCCC(=O)C1=C(O)C(C(=O)OC)C(C)(C)CC1=Nc1ccc(C)cc1 (stereo unspecified),0,8.3*,4,-3,11,-2,1
O=C(Nc1ccc(F)cc1)Nc1cc(S(=O)(=O)N2CCOCC2)ccc1N1CCCC1,0,8.6*,-6,0,0,-5,-3
COc1cc(C(=O)NC2CCCCN(Cc3cccc(C(F)(F)F)c3)C2=O)cc(OC)c1OC (stereo unspecified),x,x,-2,x,x,-2,x
CC(O)(CS(=O)(=O)Cc1ccccc1)c1ccccc1Cl (stereo unspecified),0,6.9*,3,-1,9,1,-5
COC(=O)CN1CCN(C(=O)c2csc(N3CCOCC3)n2)CC1,x,x,1,x,x,0,x
O=C(O)c1cc(N/C(=N\S(=O)(=O)c2ccc(F)cc2)c2ccccc2)ccc1O,0,3,-3,0,x,-3,x
CN(C)CC(=O)N[C@@H]1C[C@@H]2O[C@@H](CO)CC[C@@H]2O[C@@H]1CCc1ccc(C2=CCCCC2)cc1,x,x,4,x,x,2,x
Cc1cc(NC(=O)/C=C/c2ccccc2Cl)no1,0,0,7,1,1,2,x
COc1cc(/C=N/n2c(-c3cc(-c4ccccc4)n[nH]3)n[nH]c2=S)ccc1OCc1ccccc1,x,x,-17,x,x,0,x
O=C(COC(=O)/C=C/c1ccccc1Cl)NC(=O)Cc1ccccc1,0,9.9*,2,-1,0,6,2
COc1ccc(C(=O)COC(=O)/C=C/c2ccccc2[N+](=O)[O-])cc1,0,14*,7,0,x,1,0
CCOc1ccccc1-n1c(SCC(N)=O)nnc1-c1cccnc1,0,-1,5,-6,-2,-4,x
Cc1ccc(CN2C(=O)[C@@H]3Cc4c([nH]c5ccccc45)C(C)(C)N3C2=O)cc1,0,16,12,2,x,4,x
CC1=C2N=C(N)N(Cc3ccccc3)C(Cc3ccccc3)C2n2c(=O)n(-c3ccccc3)c(=O)n2C1 (stereo unspecified),x,x,10,x,x,1,x
